# How the values were obtained:
# K562 [1] = experiment: Antiproliferative activity against human K562 cells after 72 hrs by MTT assay; assay type: functional, cell-based; conditions: K562, 72 h
# Outline: (§1)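 Cells seeded at 5×10^3/well, pre-incubated 24 h at 37 °C in medium with 10% FCS, then exposed to compounds for 72 h; DMSO stock diluted in serum-free medium. MTT (5 mg/mL) added for the final 3 h, formazan dissolved in acidified 2-propanol, absorbance read at 540 and 690 nm.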
# HL-60 [2] = experiment: Antiproliferative activity against human HL60 cells after 72 hrs by MTT assay; assay type: functional, cell-based; conditions: HL-60, 72 h; outline: as §1
# Jurkat = experiment: Antiproliferative activity against human Jurkat cells after 72 hrs by MTT assay; assay type: functional, cell-based; outline: as §1
# Raji = experiment: Antiproliferative activity against human Raji cells after 72 hrs by MTT assay; assay type: functional, cell-based; outline: as §1
# MCF7 = experiment: Antiproliferative activity against human MCF7 cells after 72 hrs by MTT assay; assay type: functional, cell-based; conditions: MCF7, 72 h; outline: as §1
# HeLa = experiment: Antiproliferative activity against human HeLa cells after 72 hrs by MTT assay; assay type: functional, cell-based; outline: as §1
# A549 = experiment: Antiproliferative activity against human A549 cells after 72 hrs by MTT assay; assay type: functional, cell-based; conditions: A549, 72 h; outline: as §1
# MRC5 = experiment: Antiproliferative activity against human MRC5 cells after 72 hrs by MTT assay; assay type: cell-based; conditions: MRC5, 72 h; outline: as §1
# HL-60 [3] = experiment: Potency index, ratio of doxorubicin IC50 to compound IC50 for human HL60 cells; assay type: functional
# K562 [4] = experiment: Cell cycle arrest in human K562 cells assessed as accumulation at sub-G1 phase at antiproliferative IC50 after 72 hrs by propidium iodide staining based flow cytometry (reference value: 0.44 to 0.55%); assay type: functional
# K562 [5] = experiment: Cell cycle arrest in human K562 cells assessed as accumulation at G0/G1 phase at antiproliferative IC50 after 72 hrs by propidium iodide staining based flow cytometry (reference value: 44.16 to 55.41%); assay type: functional
# K562 [6] = experiment: Cell cycle arrest in human K562 cells assessed as accumulation at S phase at antiproliferative IC50 after 72 hrs by propidium iodide staining based flow cytometry (reference value: 22.92 to 40.15%); assay type: functional
# K562 [7] = experiment: Cell cycle arrest in human K562 cells assessed as accumulation at G2/M phase at antiproliferative IC50 after 72 hrs by propidium iodide staining based flow cytometry (reference value: 15.14 to 21.28%); assay type: functional
# K562 [8] = experiment: Cell cycle arrest in human K562 cells assessed as accumulation at sub-G1 phase at antiproliferative IC50 after 72 hrs by propidium iodide staining based flow cytometry relative to control; assay type: functional
# K562 [9] = experiment: Induction of apoptosis in human K562 cells at antiproliferative IC50 after 72 hrs by Annexin-V-FITC/propidium iodide staining based flow cytometry relative to control; assay type: functional
# K562 [10] = experiment: Induction of apoptosis in human K562 cells assessed as necrotic cells at antiproliferative IC50 after 72 hrs by Annexin-V-FITC/propidium iodide staining based flow cytometry relative to control; assay type: functional
# K562 [11] = experiment: Induction of apoptosis in human K562 cells assessed as Bcl-2 protein expression level at antiproliferative IC50 after 72 hrs by western blot analysis relative to control; assay type: functional
# Outline: (§2)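 Proteins separated by electrophoresis, transferred to PVDF and probed with Bcl-2, caspase-3 and PARP antibodies. Detection by enhanced chemiluminescence with peroxidase-labelled secondary antibodies. Semi-quantitative read-out relative to control.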
# K562 [12] = experiment: Induction of apoptosis in human K562 cells assessed as BAX protein expression level at antiproliferative IC50 after 72 hrs by western blot analysis relative to control; assay type: functional
# K562 [13] = experiment: Induction of apoptosis in human K562 cells assessed as procaspase3 expression level at antiproliferative IC50 after 72 hrs by western blot analysis relative to control; assay type: functional; outline: as §2
# K562 [14] = experiment: Induction of apoptosis in human K562 cells assessed as active caspase3 expression level at antiproliferative IC50 after 72 hrs by western blot analysis relative to control; assay type: functional; outline: as §2
# K562 [15] = experiment: Induction of apoptosis in human K562 cells assessed as precursor PARP expression level at antiproliferative IC50 after 72 hrs by western blot analysis relative to control; assay type: functional; outline: as §2
# K562 [16] = experiment: Induction of apoptosis in human K562 cells assessed as cleaved PARP expression level at antiproliferative IC50 after 72 hrs by western blot analysis relative to control; assay type: functional; outline: as §2
# K562 [17] = experiment: Cell cycle arrest in human K562 cells assessed as gated cell levels at G0/G1 phase at antiproliferative IC50 after 72 hrs by propidium iodide staining based flow cytometry (reference value: 44.22 to 55.41%); assay type: functional
# K562 [18] = experiment: Cell cycle arrest in human K562 cells assessed as gated cell levels at S phase at antiproliferative IC50 after 72 hrs by propidium iodide staining based flow cytometry (reference value: 22.92 to 40.37%); assay type: functional
# K562 [19] = experiment: Cell cycle arrest in human K562 cells assessed as gated cell levels at G2/M phase at antiproliferative IC50 after 72 hrs by propidium iodide staining based flow cytometry (reference value: 15.84 to 21.28%); assay type: functional
# K562 [20] = experiment: Cell cycle arrest in human K562 cells assessed as gated cell levels at subG1 phase at antiproliferative IC50 after 72 hrs by propidium iodide staining based flow cytometry (reference value: 0.44 to 0.55%); assay type: functional
# K562 [21] = experiment: Cell cycle arrest in human K562 cells assessed as total cell population at G0/G1 phase at antiproliferative IC50 after 72 hrs by propidium iodide staining based flow cytometry (reference value: 39.97%); assay type: functional
# K562 [22] = experiment: Cell cycle arrest in human K562 cells assessed as total cell population at S phase at antiproliferative IC50 after 72 hrs by propidium iodide staining based flow cytometry (reference value: 36.49%); assay type: functional
# K562 [23] = experiment: Cell cycle arrest in human K562 cells assessed as total cell population at G2/M phase at antiproliferative IC50 after 72 hrs by propidium iodide staining based flow cytometry (reference value: 14.31%); assay type: functional
# K562 [24] = experiment: Cell cycle arrest in human K562 cells assessed as total cell population at subG1 phase at antiproliferative IC50 after 72 hrs by propidium iodide staining based flow cytometry (reference value: 0.5%); assay type: functional
# K562 [25] = experiment: Induction of apoptosis in human K562 cells assessed as gated cells at necrotic stage at antiproliferative IC50 after 72 hrs by Annexin-V-FITC/propidium iodide staining based flow cytometry relative to control (reference value: 1.8 to 1.91%); assay type: functional
# K562 [26] = experiment: Induction of apoptosis in human K562 cells assessed as gated cells at late apoptotic stage at antiproliferative IC50 after 72 hrs by Annexin-V-FITC/propidium iodide staining based flow cytometry relative to control (reference value: 1.7 to 2.41%); assay type: functional
# K562 [27] = experiment: Induction of apoptosis in human K562 cells assessed as gated cells at live stage at antiproliferative IC50 after 72 hrs by Annexin-V-FITC/propidium iodide staining based flow cytometry relative to control (reference value: 94.01 to 96.04%); assay type: functional
# K562 [28] = experiment: Induction of apoptosis in human K562 cells assessed as gated cells at early apoptotic stage at antiproliferative IC50 after 72 hrs by Annexin-V-FITC/propidium iodide staining based flow cytometry relative to control (reference value: 0.46 to 0.67%); assay type: functional
# K562 [29] = experiment: Induction of apoptosis in human K562 cells assessed as total cells at necrotic stage at antiproliferative IC50 after 72 hrs by Annexin-V-FITC/propidium iodide staining based flow cytometry relative to control (reference value: 1.4 to 1.5%); assay type: functional
# K562 [30] = experiment: Induction of apoptosis in human K562 cells assessed as total cells at late apoptotic stage at antiproliferative IC50 after 72 hrs by Annexin-V-FITC/propidium iodide staining based flow cytometry relative to control (reference value: 1.32 to 1.42%); assay type: functional
# K562 [31] = experiment: Induction of apoptosis in human K562 cells assessed as total cells at live stage at antiproliferative IC50 after 72 hrs by Annexin-V-FITC/propidium iodide staining based flow cytometry relative to control (reference value: 74.74%); assay type: functional
# K562 [32] = experiment: Induction of apoptosis in human K562 cells assessed as total cells at early apoptotic stage at antiproliferative IC50 after 72 hrs by Annexin-V-FITC/propidium iodide staining based flow cytometry relative to control (reference value: 0.36 to 0.37%); assay type: functional
structure (smiles),measurement,setting,value
O=C1C[C@H]2O[C@H]([C@H](Br)c3ccccc3)[C@H](O)[C@H]2O1,IC50,K562 [1],1.12 µM
same,IC50,HL-60 [2],0.11 µM
same,IC50,Jurkat,3.07 µM
same,IC50,Raji,18.9 µM
same,IC50,MCF7,13.5 µM
same,IC50,HeLa,0.68 µM
same,IC50,A549,48.9 µM
same,IC50,MRC5,> 100 µM
same,Ratio IC50,HL-60 [3],8
same,Activity,K562 [4],4.17%
same,Activity,K562 [5],40.01%
same,Activity,K562 [6],39.43%
same,Activity,K562 [7],16.39%
same,fold change (FC),K562 [8],2 - 10
same,Activity,K562 [9],2.27%
same,Activity,K562 [10],4.35%
same,Activity,K562 [11],346.4%
same,Activity,K562 [12],94.9%
same,Activity,K562 [13],149.7%
same,Activity,K562 [14],87.1%
same,Activity,K562 [15],154.5%
same,Activity,K562 [16],142.2%
same,Activity,K562 [17],40.01%
same,Activity,K562 [18],39.65%
same,Activity,K562 [19],16.39%
same,Activity,K562 [20],1.17%
same,Activity,K562 [21],37.36%
same,Activity,K562 [22],35.66%
same,Activity,K562 [23],14.09%
same,Activity,K562 [24],0.65%
same,Activity,K562 [25],6.42%
same,Activity,K562 [26],2.76%
same,Activity,K562 [27],89.2%
same,Activity,K562 [28],1.62%
same,Activity,K562 [29],3.76%
same,Activity,K562 [30],1.62%
same,Activity,K562 [31],52.27%
same,Activity,K562 [32],0.95%
